{
  "source": "ChEMBL document CHEMBL1157725",
  "about": "(Bioorg Med Chem, 2010)",
  "key": {"[1]": {"assay": "Growth inhibition of human […] cells after 48 hrs by SRB assay", "type": "functional"}, "LOX IMVI": {"system": "LOX IMVI", "assay": "Growth inhibition of human LOXIMVI cells after 48 hrs by SRB assay", "type": "functional", "summary_of_the_method": "(§1)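 This is the NCI cell-line panel. Cells are exposed for 48 h to five concentrations in 10-fold serial dilution. Growth is read by the SRB protein assay, and GI₅₀ is calculated from log dose–response curves.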"}, "SF-539": {"system": "SF-539", "assay": "Growth inhibition of human SF539 cells after 48 hrs by SRB assay", "type": "functional", "conditions": "SF-539, 48 h", "summary_of_the_method": "(§2)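 NCI human tumor cell line panel. Cells exposed for 48 h to five concentrations in a 10-fold serial dilution. Growth inhibition read as total cell protein by sulforhodamine B staining. GI50 calculated from log dose–response curves.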"}, "EKVX": {"system": "EKVX", "assay": "Growth inhibition of human EKVX cells after 48 hrs by SRB assay", "type": "functional"}, "A549": {"system": "A549", "assay": "Growth inhibition of human A549 cells after 48 hrs by SRB assay", "type": "functional", "conditions": "A549, 48 h"}, "DU-145": {"system": "DU-145", "assay": "Growth inhibition of human DU145 cells after 48 hrs by SRB assay", "type": "functional", "conditions": "DU-145, 48 h", "summary_of_the_method": "as §1"}, "NCI-H226": {"system": "NCI-H226", "assay": "Growth inhibition of human NCI-H226 cells after 48 hrs by SRB assay", "type": "functional", "conditions": "NCI-H226, 48 h"}, "[2]": {"assay": "Inhibition of tubulin polymerization by turbidimetry", "summary_of_the_method": "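Tubulin at 10 µM (1.0 mg/mL). Polymerization followed turbidimetrically at 350 nm in temperature-controlled spectrophotometers.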"}, "CCRF-CEM": {"system": "CCRF-CEM", "assay": "Growth inhibition of human CCRF-CEM cells after 48 hrs by SRB assay", "type": "functional"}, "CAKI-1": {"system": "CAKI-1", "assay": "Growth inhibition of human Caki1 cells after 48 hrs by SRB assay", "type": "functional", "conditions": "CAKI-1, 48 h", "summary_of_the_method": "as §1"}, "MDA-MB-435": {"system": "MDA-MB-435", "assay": "Growth inhibition of human MDA-MB-435 cells after 48 hrs by SRB assay", "type": "functional", "conditions": "MDA-MB-435, 48 h", "summary_of_the_method": "as §1"}, "HUVEC": {"system": "HUVEC", "assay": "Antiangiogenic activity in HUVEC cells assessed inhibition of tube formation at 1 uM after 16 hrs by tube formation assay", "type": "functional, cell-based", "conditions": "Homo sapiens", "summary_of_the_method": "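HUVEC cells (1 × 10⁵) are seeded onto a Matrigel surface and tube formation is scored after treatment.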"}, "MCF7 [3]": {"system": "MCF7", "assay": "Cell cycle arrest in human MCF7 cells by accumulation at G2/M phase at 1 uM after 48 hrs by flow cytometry (Rvb=5.9%)", "type": "functional"}, "MDA-MB-231": {"system": "MDA-MB-231", "assay": "Growth inhibition of human MDA-MB-231 cells after 48 hrs by SRB assay", "type": "functional", "conditions": "MDA-MB-231, 48 h", "summary_of_the_method": "as §1"}, "NCI-H23": {"system": "NCI-H23", "assay": "Growth inhibition of human NCI-H23 cells after 48 hrs by SRB assay", "type": "functional", "conditions": "NCI-H23, 48 h"}, "HCT-116": {"system": "HCT-116", "assay": "Growth inhibition of human HCT116 cells after 48 hrs by SRB assay", "type": "functional", "conditions": "HCT-116, 48 h"}, "HOP-62": {"system": "HOP-62", "assay": "Growth inhibition of human HOP62 cells after 48 hrs by SRB assay", "type": "functional", "conditions": "HOP-62, 48 h"}, "HCT-15": {"system": "HCT-15", "assay": "Growth inhibition of human HCT15 cells after 48 hrs by SRB assay", "type": "functional", "conditions": "HCT-15, 48 h"}, "NCI-H460": {"system": "NCI-H460", "assay": "Growth inhibition of human NCI-H460 cells after 48 hrs by SRB assay", "type": "functional", "conditions": "NCI-H460, 48 h"}, "SK-MEL-5": {"system": "SK-MEL-5", "assay": "Growth inhibition of human SK-MEL-5 cells after 48 hrs by SRB assay", "type": "functional", "conditions": "SK-MEL-5, 48 h", "summary_of_the_method": "as §2"}, "TK-10": {"system": "TK-10", "assay": "Growth inhibition of human TK10 cells after 48 hrs by SRB assay", "type": "functional", "conditions": "TK-10, 48 h", "summary_of_the_method": "as §2"}, "A10": {"system": "A10", "assay": "Inhibition of tubulin in rat A10 cells assessed as thinning of microtubule network at 20 uM after 18 hrs by fluorescence microscopy", "type": "cell-based", "summary_of_the_method": "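A-10 cells plated on glass coverslips and treated with compound at varying concentrations for 18 h. After fixation, microtubules immunostained with a β-tubulin antibody (indirect immunofluorescence) and nuclei stained with DAPI. Read by fluorescence microscopy. Percentage of cellular microtubule loss estimated visually across the concentration range.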"}, "SK-OV-3": {"system": "SK-OV-3", "assay": "Growth inhibition of human SKOV3 cells after 48 hrs by SRB assay", "type": "functional", "conditions": "SK-OV-3, 48 h", "summary_of_the_method": "as §2"}, "OVCAR-3": {"system": "OVCAR-3", "assay": "Growth inhibition of human OVCAR-3 cells after 48 hrs by SRB assay", "type": "functional", "conditions": "OVCAR-3, 48 h", "summary_of_the_method": "as §1"}, "M14": {"system": "M14", "assay": "Growth inhibition of human M14 cells after 48 hrs by SRB assay", "type": "functional", "conditions": "M14, 48 h", "summary_of_the_method": "as §1"}, "MCF7 [4]": {"system": "MCF7", "assay": "Growth inhibition of human MCF7 cells after 48 hrs by SRB assay", "type": "functional", "conditions": "MCF7, 48 h", "summary_of_the_method": "as §1"}, "SF-268": {"system": "SF-268", "assay": "Growth inhibition of human SF268 cells after 48 hrs by SRB assay", "type": "functional", "conditions": "SF-268, 48 h", "summary_of_the_method": "as §1"}, "K562": {"system": "K562", "assay": "Growth inhibition of human K562 cells after 48 hrs by SRB assay", "type": "functional", "conditions": "K562, 48 h"}, "Malme-3M": {"system": "Malme-3M", "assay": "Growth inhibition of human MALME-3M cells after 48 hrs by SRB assay", "type": "functional", "summary_of_the_method": "as §1"}, "MCF7 [5]": {"system": "MCF7", "assay": "Antiproliferative activity against human MCF7 cells after 24 hrs by SRB assay", "type": "functional, cell-based", "conditions": "MCF7, 24 h", "summary_of_the_method": "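MCF-7 cells are grown for 24 h with or without drug, then for a further 48 h. Total cell protein is measured by sulforhodamine B staining, and the IC₅₀ is derived from it.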"}, "U-251": {"system": "U-251", "assay": "Growth inhibition of human U251 cells after 48 hrs by SRB assay", "type": "functional", "conditions": "U-251, 48 h", "summary_of_the_method": "as §2"}, "[6]": {"assay": "Displacement of [3H]colchicine from tubulin at 50 uM by turbidimetry", "conditions": "in the assay text read “by DEAE-cellulose filter method” for “by turbidimetry”", "summary_of_the_method": "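Binding of [³H]colchicine to tubulin (1.0 µM, 0.1 mg/mL) is measured by the DEAE-cellulose filter method. The radioligand is at 5.0 µM and test agents at 5 or 50 µM. Each is run in triplicate.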"}, "NCI-H322M": {"system": "NCI-H322M", "assay": "Growth inhibition of human NCI-H322M cells after 48 hrs by SRB assay", "type": "functional"}},
  "note": "pIC50: −log10 of the molar value. Calls of active or inactive are those of the source. No cut-off for these calls is given here.",
  "data": [
    {"smiles": "COc1ccc(/C=C/C(=O)c2cc(OC)c(OC)c(OC)c2)cc1B(O)O", "values": [
      {"measurement": "GI50", "setting": "[1]", "value": 1.12, "unit": "µM"},
      {"measurement": "GI50", "setting": "LOX IMVI", "value": 0.06, "unit": "µM"},
      {"measurement": "GI50", "setting": "SF-539", "value": 0.035, "unit": "µM"},
      {"measurement": "GI50", "setting": "EKVX", "value": 1.31, "unit": "µM"},
      {"measurement": "GI50", "setting": "A549", "value": 0.45, "unit": "µM"},
      {"measurement": "GI50", "setting": "DU-145", "value": 0.05, "unit": "µM"},
      {"measurement": "GI50", "setting": "NCI-H226", "value": 4.14, "unit": "µM"},
      {"measurement": "pIC50", "setting": "[2]", "value": 4.51},
      {"measurement": "GI50", "setting": "CCRF-CEM", "value": 2.39, "unit": "µM"},
      {"measurement": "GI50", "setting": "CAKI-1", "value": 6.39, "unit": "µM"},
      {"measurement": "GI50", "setting": "MDA-MB-435", "value": 1.95, "unit": "µM"},
      {"measurement": "inhibition", "setting": "HUVEC", "value": "Active"},
      {"measurement": "Activity", "setting": "MCF7 [3]", "value": 7.1, "unit": "%"},
      {"measurement": "GI50", "setting": "MDA-MB-231", "value": 0.11, "unit": "µM"},
      {"measurement": "GI50", "setting": "NCI-H23", "value": 0.14, "unit": "µM"},
      {"measurement": "GI50", "setting": "HCT-116", "value": 0.37, "unit": "µM"},
      {"measurement": "GI50", "setting": "HOP-62", "value": 0.098, "unit": "µM"},
      {"measurement": "GI50", "setting": "HCT-15", "value": "< 0.01", "unit": "µM"},
      {"measurement": "GI50", "setting": "NCI-H460", "value": 0.028, "unit": "µM"},
      {"measurement": "GI50", "setting": "SK-MEL-5", "value": 0.31, "unit": "µM"},
      {"measurement": "GI50", "setting": "TK-10", "value": 20.9, "unit": "µM"},
      {"measurement": "Activity", "setting": "A10", "value": "Active"},
      {"measurement": "GI50", "setting": "SK-OV-3", "value": "< 0.01", "unit": "µM"},
      {"measurement": "GI50", "setting": "OVCAR-3", "value": 2.08, "unit": "µM"},
      {"measurement": "GI50", "setting": "M14", "value": 1.19, "unit": "µM"},
      {"measurement": "GI50", "setting": "MCF7 [4]", "value": 0.034, "unit": "µM"},
      {"measurement": "GI50", "setting": "SF-268", "value": 0.8, "unit": "µM"},
      {"measurement": "GI50", "setting": "K562", "value": 3.46, "unit": "µM"},
      {"measurement": "GI50", "setting": "Malme-3M", "value": 5.49, "unit": "µM"},
      {"measurement": "pIC50", "setting": "MCF7 [5]", "value": 6.05},
      {"measurement": "GI50", "setting": "U-251", "value": 0.025, "unit": "µM"},
      {"measurement": "inhibition", "setting": "[6]", "value": 56, "unit": "%"},
      {"measurement": "GI50", "setting": "NCI-H322M", "value": 8.44, "unit": "µM"}
    ]}
  ]
}
